PMC7870562 (Bioorganic chemistry, 2020)

Experiments:
[1] = test system: A375 cells; test: MTT cytotoxicity / cell viability assay, A375; format: cell-based, human; conditions: for IC50: Homo sapiens, A-375, 48 h; for selectivity index: IC50 melanocytes / IC50 A375
Summary of the method: (§1)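 Cells in 5–10% FBS/DMEM were seeded at 5×10³ per well, refed at 24 h and grown to 70% confluence. They were treated for 48 h at 37°C, 5% CO2 with two-fold serial dilutions of test compound in DMSO (≤0.1%), […], in 8–10 repeats. After MTT, absorbance was read at 562 nm. Viability was expressed relative to DMSO controls and IC50 derived by nonlinear regression. Data are mean ± SD of ≥5 independent experiments in octuplicates.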

[2] = test system: A431 cells; test: MTT cytotoxicity / cell viability assay, A431; format: cell-based, human; conditions: for IC50: Homo sapiens, A-431, 48 h; for selectivity index: IC50 HaCaT / IC50 A431
Summary of the method: as §1

[3] = test system: HaCaT; test: MTT cytotoxicity / cell viability assay, HaCaT keratinocytes; format: cell-based; conditions: Homo sapiens, 48 h
Summary of the method: as §1

[4] = test system: Melanocyte; test: MTT cytotoxicity / cell viability assay, normal melanocytes; format: cell-based; conditions: Homo sapiens, 48 h
Summary of the method: as §1

[5] = test system: UWBCC1 cells; test: MTT cytotoxicity / cell viability assay, UWBCC1; format: cell-based, human; conditions: for IC50: Homo sapiens, 48 h; for selectivity index: IC50 HaCaT / IC50 UWBCC1
Summary of the method: as §1

[6] = test system: SK-Mel-28 cells; test: MTT cytotoxicity / cell viability assay, SK-Mel-28; format: cell-based, human; conditions: for IC50: Homo sapiens, SK-MEL-28, 48 h; for selectivity index: IC50 melanocytes / IC50 SK-Mel-28
Summary of the method: as §1

[7] = target: CDK2/Cyclin E (Homo sapiens, UniProt P24941); test: In vitro kinase activity assay; format: biochemical; conditions: 10-dose, three-fold serial dilution from 100 μM
Summary of the method: (§2)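 Kinase profiling was run at Reaction Biology. IC50 values came from 10-dose mode, three-fold serial dilutions starting at 100 μM. Reference inhibitors were co-assayed at 1 and 10 μM.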

[8] = target: mTOR/FRAP1 (Homo sapiens, UniProt P42345); test: In vitro kinase activity assay; format: biochemical; conditions: for IC50: mTOR/FRAP1 IC50, 10-dose, three-fold serial dilution from 100 μM
Summary of the method: as §2

[9] = target: CDK2/Cyclin A (Homo sapiens, UniProt P24941); test: In vitro kinase activity assay; format: biochemical; conditions: 10-dose, three-fold serial dilution from 100 μM
Summary of the method: as §2

[10] = target: c-Kit (Homo sapiens, UniProt P10721); test: In vitro kinase activity assay; format: biochemical
c-Kit, sequence (P10721 26-976): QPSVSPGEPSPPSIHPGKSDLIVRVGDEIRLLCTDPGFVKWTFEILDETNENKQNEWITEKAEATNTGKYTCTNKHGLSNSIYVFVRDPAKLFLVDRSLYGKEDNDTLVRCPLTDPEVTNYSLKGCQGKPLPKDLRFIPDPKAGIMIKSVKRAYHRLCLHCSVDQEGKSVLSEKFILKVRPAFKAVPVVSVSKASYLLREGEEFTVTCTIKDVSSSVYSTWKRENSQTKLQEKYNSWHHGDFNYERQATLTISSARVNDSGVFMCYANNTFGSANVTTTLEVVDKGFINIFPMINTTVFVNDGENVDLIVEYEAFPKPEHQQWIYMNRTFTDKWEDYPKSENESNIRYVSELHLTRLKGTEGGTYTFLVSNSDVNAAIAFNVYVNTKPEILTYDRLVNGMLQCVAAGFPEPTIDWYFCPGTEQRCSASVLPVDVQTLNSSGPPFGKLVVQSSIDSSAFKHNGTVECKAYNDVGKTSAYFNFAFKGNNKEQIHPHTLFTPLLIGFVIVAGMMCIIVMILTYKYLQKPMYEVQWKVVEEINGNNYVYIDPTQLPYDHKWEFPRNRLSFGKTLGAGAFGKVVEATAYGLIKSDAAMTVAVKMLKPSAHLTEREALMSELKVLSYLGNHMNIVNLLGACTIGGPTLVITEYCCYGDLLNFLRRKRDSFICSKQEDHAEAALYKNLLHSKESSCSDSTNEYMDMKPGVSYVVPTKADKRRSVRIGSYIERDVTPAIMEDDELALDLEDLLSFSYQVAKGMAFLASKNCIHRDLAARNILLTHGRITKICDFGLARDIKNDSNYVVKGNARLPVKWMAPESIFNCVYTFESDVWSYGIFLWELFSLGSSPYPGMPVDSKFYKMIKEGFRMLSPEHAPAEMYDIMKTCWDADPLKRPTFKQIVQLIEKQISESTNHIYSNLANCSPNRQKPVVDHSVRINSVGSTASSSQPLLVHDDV
Summary of the method: as §2

[11] = test system: A431 cells; test: DAPI staining of apoptotic nuclei, A431; format: cell-based, human
Summary of the method: (§3)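 Equal numbers of cells were seeded in T-25 flasks and exposed to test compound at different concentrations for 36 h. Cells were PBS-washed, stained with DAPI in PBS and imaged by fluorescence microscopy at 10x and 1.6×10x. Apoptotic nuclei were scored by morphology and expressed as percentage of cells.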

[12] = test system: A375 cells; test: DAPI staining of apoptotic nuclei, A375; format: cell-based, human
Summary of the method: as §3

[13] = A431, treated 36 hours at ½IC50
[14] = A375, treated 36 hours at ½IC50

Structure (SMILES) | IC50 [1] [µM] | IC50 [2] [µM] | IC50 [3] [µM] | IC50 [4] [µM] | selectivity index [1] | IC50 [5] [µM] | selectivity index [5] | selectivity index [2] | IC50 [6] [µM] | selectivity index [6] | IC50 [7] [µM] | IC50 [8] [µM] | IC50 [9] [µM] | IC50 [10] [µM] | DAPI (+) apoptotic cells ([11]; A431, treated 36 hours at IC50) [%] | DAPI (+) apoptotic cells [11, 13] [%] | inhibition of mTOR kinase activity (in words) [8] | DAPI (+) apoptotic cells [12, 14] [%] | DAPI (+) apoptotic cells ([12]; A375, treated 36 hours at IC50) [%]
COc1ccc2c(=O)c(O)c(-c3ccc(Br)cc3)oc2c1 [F12, 2-(4-Bromophenyl)-3-hydroxy-7-methoxy-4H-chromen-4-one] | > 100 | > 100 |  |  |  |  |  |  |  |  |  |  |  |  |  |  |  |  | 
O=c1c(O)c(-c2ccccc2)oc2ccccc12 [F1, 3-Hydroxy-2-phenyl-4H-chromen-4-one] | 14 ± 0.8 | 15 ± 0.04 | 38 ± 0.02 | 27 ± 0.9 | 1.9 | 12 ± 0.8 | 3.2 | 2.5 | 21 ± 1 | 1.2 |  |  |  |  |  |  |  |  | 
O=c1c(O)c(-c2ccc(Br)cc2Cl)oc2ccccc12 [F4, 2-(4-Bromo-2-chlorophenyl)-3-hydroxy-4H-chromen-4-one] | > 100 | 61 ± 30 |  |  |  |  |  |  |  |  |  |  |  |  |  |  |  |  | 
COc1ccc(-c2oc3ccc(Br)cc3c(=O)c2O)cc1OC [F16, 6-Bromo-2-(3,4-dimethoxyphenyl)-3-hydroxy-4H-chromen-4-one] | 79.5 ± 9 | > 100 |  |  |  | 40 ± 0.89 |  |  |  |  |  |  |  |  |  |  |  |  | 
COc1cc(OC)c(-c2oc3cc(Cl)ccc3c(=O)c2O)cc1OC [F24, 7-Chloro-3-hydroxy-2-(2,4,5-trimethoxyphenyl)-4H-chromen-4-one] | > 100 | > 100 |  |  |  |  |  |  |  |  |  |  |  |  |  |  |  |  | 
O=c1c(O)c(-c2ccc(O)c(O)c2)oc2cc(O)ccc12 [F0, 3´,4´,7-trihydroxyflavonol, reference compound] | 21 ± 1 | 26 ± 1 | 30 ± 1.1 | 33 ± 2.7 | 1.6 | 28 ± 0.2 | 1.1 | 1.2 | 29 ± 4 | 1.1 | 3.34 | 28.7 | 2.62 | 1.34 |  |  |  |  | 
COc1cccc2c1C(=O)c1c(O)c3c(c(O)c1C2=O)C[C@@](O)(C(=O)CO)C[C@@H]3O[C@H]1C[C@H](N)[C@H](O)[C@H](C)O1 [Doxorubicin, reference compound] | 0.1 ± 0.01 | 0.37 ± 0.02 | 0.07 ± 0.01 |  |  |  |  | 0.2 | 0.23 ± 0.06 |  |  |  |  |  |  |  |  |  | 
COc1cc(-c2oc3ccc(F)cc3c(=O)c2O)cc(OC)c1OC [F22, 6-Fluoro-3-hydroxy-2-(3,4,5-trimethoxyphenyl)-4H-chromen-4-one] | 15 ± 1.9 | 13 ± 2.6 | 23 ± 1.9 | 24 ± 1.6 | 1.6 | 11 ± 2 | 2.1 | 1.8 |  |  |  |  |  |  |  |  |  |  | 
O=c1c(O)c(-c2ccc(OCc3ccccc3)cc2)oc2ccccc12 [F7, 2-(4-(Benzyloxy)phenyl)-3-hydroxy-4H-chromen-4-one] | 88 ± 35 | > 100 |  |  |  |  |  |  |  |  |  |  |  |  |  |  |  |  | 
COc1cc(OC)c(-c2oc3ccccc3c(=O)c2O)cc1OC [F23, 3-Hydroxy-2-(2,4,5-trimethoxyphenyl)-4H-chromen-4-one] | 13 ± 3.1 | 12 ± 1.9 | 24 ± 1.4 | 22 ± 1 | 1.7 | 9.4 ± 1.4 | 2.6 | 2.0 | 19 ± 3 | 1.6 |  |  |  |  |  |  |  |  | 
COc1ccc(-c2oc3cc(C)ccc3c(=O)c2O)c(Br)c1OC [F10, 2-(2-Bromo-3,4-dimethoxyphenyl)-3-hydroxy-7-methyl-4H-chromen-4-one] | 31 ± 13 | 36 ± 0.1 |  |  |  | 11 ± 5 |  |  |  |  |  |  |  |  |  |  |  |  | 
CCOc1ccc(-c2oc3cc(Cl)ccc3c(=O)c2O)cc1F [F21, 7-Chloro-2-(4-ethoxy-3-fluorophenyl)-3-hydroxy-4H-chromen-4-one] | 8.6 ± 0.4 | 8.2 ± 0.2 | 26 ± 0.4 | 27 ± 0.1 | 3.2 |  |  | 3.2 | 12 ± 3 | 2.3 |  |  | 30.1 | 0.26 | 14.4 | 8.8 | did not substantively inhibit | 5.4 | 
O=c1c(O)c(-c2ccc(SC(F)(F)F)cc2)oc2ccccc12 [F3, 3-Hydroxy-2-(4-((trifluoromethyl)thio)phenyl)-4H-chromen-4-one] | 14 ± 0.2 | 9.7 ± 2.3 | 27 ± 0.7 | 31 ± 0.74 | 2.2 |  |  | 2.8 | 5.2 ± 1.7 | 6.0 |  |  |  |  |  |  |  |  | 
O=c1c(O)c(-c2cc(C(F)(F)F)cc(C(F)(F)F)c2)oc2ccccc12 [F6, 2-(3,5-Bis(trifluoromethyl)phenyl)-3-hydroxy-4H-chromen-4-one] | 7 ± 0.32 | 8.6 ± 0.5 | 31 ± 1.9 | 26 ± 1.3 | 3.7 | 6.6 ± 0.79 | 4.7 | 3.6 | 27 ± 4.1 |  |  |  | > 100 | > 100 |  |  |  |  | 
COc1cccc(-c2oc3cc(Br)ccc3c(=O)c2O)c1 [F15, 7-Bromo-3-hydroxy-2-(3-methoxyphenyl)-4H-chromen-4-one] | > 100 | > 100 |  |  |  |  |  |  |  |  |  |  |  |  |  |  |  |  | 
Cc1ccc2c(=O)c(O)c(-c3cccc(Cl)c3)oc2c1 [F8, 2-(3-Chlorophenyl)-3-hydroxy-7-methyl-4H-chromen-4-one] | 8.4 ± 0.4 | 8.3 ± 2.1 | 22 ± 0.2 | 26 ± 3.8 | 3.1 | 6.7 ± 1.5 | 3.3 | 2.7 | 22 ± 3 | 1.1 | 17.1 | 23.9 | 7.16 | 0.54 | 12.8 | 5.84 |  | 6.5 | 11.3
Cc1ccc2c(=O)c(O)c(-c3ccc(C(C)(C)C)cc3)oc2c1 [F11, 2-(4-(Tert-butyl)phenyl)-3-hydroxy-7-methyl-4H-chromen-4-one] | 11 ± 2 | 4.7 ± 0.9 | 25 ± 0.78 | 26 ± 1.1 | 2.4 | 9.7 ± 0.6 | 2.3 | 4.7 | 18 ± 2 | 1.4 |  |  | 32.5 |  |  |  | did not substantively inhibit |  | 
COc1ccc2c(=O)c(O)c(-c3ccc(C(C)(C)C)cc3)oc2c1 [F13, 2-(4-(Tert-butyl)phenyl)-3-hydroxy-7-methoxy-4H-chromen-4-one] | 28 ± 24 | > 100 |  |  |  |  |  |  |  |  |  |  |  |  |  |  |  |  | 
COc1cccc(-c2oc3ccccc3c(=O)c2O)c1 [F2, 3-Hydroxy-2-(3-methoxyphenyl)-4H-chromen-4-one] | 28 ± 2.3 | 21 ± 16 |  |  |  |  |  |  |  |  |  |  |  |  |  |  |  |  | 
O=c1c(O)c(-c2ccc(C(F)(F)F)cc2C(F)(F)F)oc2ccccc12 [F5, 2-(2,4-Bis(trifluoromethyl)phenyl)-3-hydroxy-4H-chromen-4-one] | 95 ± 12 | > 100 |  |  |  |  |  |  |  |  |  |  |  |  |  |  |  |  | 
O=c1c(O)c(-c2ccccc2)oc2cc(Br)ccc12 [F14, 7-Bromo-3-hydroxy-2-phenyl-4H-chromen-4-one] | 15 ± 0.08 | 5.3 ± 2.1 | 24 ± 0.2 | 24 ± 0.84 | 1.4 | 3.3 ± 1.3 | 7.3 | 4.5 | 22 ± 4.3 |  | 5.38 | > 100 | 6.64 | 0.13 |  | 6.92 |  | 6.2 | 10.9
Cc1cc2oc(-c3ccc(C(C)(C)C)cc3)c(O)c(=O)c2cc1Cl [F18, 2-(4-(Tert-butyl)phenyl)-6-chloro-3-hydroxy-7-methyl-4H-chromen-4-one] | > 100 | 24 ± 5.6 |  |  |  |  |  |  |  |  |  |  |  |  |  |  |  |  | 
Cc1cc2oc(-c3ccc(OCc4ccccc4)cc3)c(O)c(=O)c2cc1Cl [F19, 2-(4-(Benzyloxy)phenyl)-6-chloro-3-hydroxy-7-methyl-4H-chromen-4-one] | 13 ± 2.6 | 1.5 ± 0.3 | 28 ± 0.31 | 27 ± 1 | 1.7 | 1.1 ± 0.4 | 25 | 19 | 19 ± 3 | 1.2 |  | 1.64 | 12.7 | 0.33 | 14.2 | 6.71 |  | 5.6 | 13.3
